Consider 1 compound from ChEMBL document CHEMBL1287656, “New octahydroquinazoline derivatives: synthesis and hypotensive activity” (Eur J Med Chem, 2010).

SMILES strings stand for the structures.

Series [1] has as its system Rattus norvegicus. In words: Hypotensive activity in anaesthetized albino rat assessed as change in diastolic arterial blood pressure at 5 mg/kg, ip after 5 mins relative to control. Type of series: functional. The settings on record: route intraperitoneal. In outline:
(§1)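 Male adult albino rats (groups of 6) anaesthetised with urethane 1.75–2.0 g/Kg i.p. Test agent given i.p. at 5 mg/Kg, dissolved in tween 80 and diluted 1:3 with distilled water. A solvent-treated group served as control. Arterial pressure was recorded via a cannula and pressure transducer on a chart oscillograph at 5, 15, 30 and 60 min. Statistics by one-way ANOVA or unpaired t test.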

Series [2] has as its system Rattus norvegicus. The series can be described thus: Hypotensive activity in anaesthetized albino rat assessed as change in systolic arterial blood pressure at 5 mg/kg, ip after 5 mins relative to control. The settings on record: route intraperitoneal. The series is classed as functional. In outline: as §1
In series [3] the test system is Rattus norvegicus. The series can be described thus: Hypotensive activity in anaesthetized albino rat assessed as change in diastolic arterial blood pressure at 60 mg/kg, ip after 5 mins relative to control. The series is classed as functional. The following applies: route intraperitoneal.
Series [4] relates to Rattus norvegicus. In words: Toxicity in anaesthetized albino rat assessed as change in heart rate at 5 mg/kg, ip after 5 mins relative to control. The series is classed as organism-based. The following applies: in vivo. Also on record: dose 5 mg/kg, route intraperitoneal. An outline of the steps: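 Urethane-anaesthetised (1.75–2.0 g/Kg i.p.) male albino rats, 6 per group, received 5 mg/Kg i.p. in tween 80/distilled water (1:3); solvent-treated controls. Heart rate was taken from a lead II ECG at 5 min after injection (also 15, 30, 60 min). Analysed by ANOVA or unpaired t test.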

Series [5] has as its system Rattus norvegicus. In words: Toxicity in anaesthetized albino rat assessed as change in heart rate at 15 mg/kg, ip after 5 mins relative to control. Type of series: organism-based. Further details: dose 15 mg/kg, route intraperitoneal. The following applies: in vivo.
The test system of series [6] is Rattus norvegicus. In words: Toxicity in anaesthetized albino rat assessed as change in heart rate at 30 mg/kg, ip after 5 mins relative to control. Type of series: organism-based. Further details: dose 30 mg/kg, route intraperitoneal. The settings on record: in vivo.
For series [7], the system named is Rattus norvegicus. In words: Toxicity in anaesthetized albino rat assessed as change in heart rate at 60 mg/kg, ip after 5 mins relative to control. The series is classed as organism-based. Further details: dose 60 mg/kg, route intraperitoneal. The following applies: in vivo.
Series [8] concerns Rattus norvegicus. In words: Hypotensive activity in anaesthetized albino rat assessed as change in systolic arterial blood pressure at 15 mg/kg, ip. Type of series: functional, organism-based. Further details: dose 15 mg/kg. The following applies: TDE = time-dependent effect.
In series [9] the test system is Rattus norvegicus. The series can be described thus: Hypotensive activity in anaesthetized albino rat assessed as reduction of adrenaline-induced increase in systolic arterial blood pressure at […], iv administered 30 mins before adrenaline challenge measured after 30 mins relative to control. The series is classed as functional. Further details: scale not given: the % may be the effect or the level left. An outline of the steps: (§2)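 Anaesthetised male albino rats (urethane 1.75–2.0 g/Kg i.p.; n=6 per group). Adrenaline (3/Kg i.v.) pressor response was recorded alone, 30 min before i.p. injection of the test agent (5 mg/Kg in tween 80/water). The adrenaline challenge was repeated 30 min and 1 h after dosing. Systolic and diastolic pressure were recorded via a cannulated artery and transducer.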

In series [10] the test system is Rattus norvegicus. In words: Hypotensive activity in anaesthetized albino rat assessed as reduction of adrenaline-induced increase in diastolic arterial blood pressure at 3 ug/kg, iv administered 30 mins before adrenaline challenge measured after 30 mins relative to control. The series is classed as functional. Further details: scale not given: the % may be the effect or the level left. An outline of the steps: as §2

Series [11] relates to Rattus norvegicus. In words: Hypotensive activity in anaesthetized albino rat assessed as reduction of adrenaline-induced increase in systolic arterial blood pressure at 3 ug/kg, iv administered 30 mins before adrenaline challenge measured after 1 hr relative to control. Type of series: functional. Also on record: scale not given: the % may be the effect or the level left. In outline:
as §2

Series [12] concerns Rattus norvegicus. In words: Hypotensive activity in anaesthetized albino rat assessed as reduction of adrenaline-induced increase in diastolic arterial blood pressure at 3 ug/kg, iv administered 30 mins before adrenaline challenge measured after 1 hr relative to control. Type of series: functional. Also on record: scale not given: the % may be the effect or the level left. In outline: as §2

For series [13], the system named is Rattus norvegicus. In words: Hypotensive activity in anaesthetized albino rat assessed as change in diastolic arterial blood pressure at 5 mg/kg, ip. The following applies: TDE = time-dependent effect.
Series [14] has as its system Rattus norvegicus. The series can be described thus: Hypotensive activity in anaesthetized albino rat assessed as change in systolic arterial blood pressure at 5 mg/kg, ip after 15 mins relative to control. The settings on record: route intraperitoneal.
In series [15] the test system is Rattus norvegicus. In words: Hypotensive activity in anaesthetized albino rat assessed as change in systolic arterial blood pressure at 5 mg/kg, ip after 60 mins relative to control. The settings on record: route intraperitoneal.
Series [16] deals with Rattus norvegicus. The series can be described thus: Hypotensive activity in anaesthetized albino rat assessed as change in diastolic arterial blood pressure at 5 mg/kg, ip after 15 mins relative to control. The settings on record: route intraperitoneal.
Series [17] relates to Rattus norvegicus. In words: Hypotensive activity in anaesthetized albino rat assessed as change in diastolic arterial blood pressure at 5 mg/kg, ip after 30 mins relative to control. The settings on record: route intraperitoneal.

As for `Cc1ccc(N2CC3=C(CC(C)(C)CC3=O)N(c3ccc(Cl)cc3)C2)cc1`, the Activity is 0% in the series with Rattus norvegicus [1]; 0% in the series on Rattus norvegicus [2]; -18.7% in the series on Rattus norvegicus [3]; 0% in the series on Rattus norvegicus [4]; 0% with Rattus norvegicus [5]; 0% in the series on Rattus norvegicus [6]. For the same compound, the Activity with Rattus norvegicus [7] was 0%; in the series on Rattus norvegicus [8], “tde”; with Rattus norvegicus [9] it was -11%; with Rattus norvegicus [10], -8%; in the series on Rattus norvegicus [11] it was 0%; in the series on Rattus norvegicus [12] it was 0%. Besides, the Activity result was “tde” in the series on Rattus norvegicus [13]; 0% in the series on Rattus norvegicus [14]; -6% with Rattus norvegicus [15]; 0% in the series on Rattus norvegicus [16]; -6.25% in the series with Rattus norvegicus [17].
